Measurements taken from ChEMBL document CHEMBL1926556, “Synthesis and biological activities of 2-[(heteroaryl)methyl]imidazolines” (Bioorg Med Chem, 2012).

Columns and labels:
[1] = molecular target: T1, Adrenergic receptor alpha-1 (Rattus norvegicus, UniProt P15823+P23944+P43140); assay: Displacement of [3H]prazosin from adrenoceptor alpha1 in Sprague-Dawley rat brain after 45 mins by scintillation counting
T1 sequence (P15823 whole entry): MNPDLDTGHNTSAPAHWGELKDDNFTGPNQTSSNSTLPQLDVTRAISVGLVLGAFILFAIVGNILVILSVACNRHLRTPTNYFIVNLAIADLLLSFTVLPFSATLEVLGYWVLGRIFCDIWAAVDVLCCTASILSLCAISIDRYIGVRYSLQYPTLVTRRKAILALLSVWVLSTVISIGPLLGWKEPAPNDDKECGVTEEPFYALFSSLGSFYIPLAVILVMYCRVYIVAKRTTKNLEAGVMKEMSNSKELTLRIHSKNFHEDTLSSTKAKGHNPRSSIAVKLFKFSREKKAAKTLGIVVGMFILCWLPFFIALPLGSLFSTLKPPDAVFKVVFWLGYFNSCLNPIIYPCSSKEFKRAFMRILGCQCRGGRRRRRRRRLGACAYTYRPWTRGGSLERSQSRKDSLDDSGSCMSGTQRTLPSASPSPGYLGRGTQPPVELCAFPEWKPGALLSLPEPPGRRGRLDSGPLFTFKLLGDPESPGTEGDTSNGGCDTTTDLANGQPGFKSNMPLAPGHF
T1 sequence (P23944 whole entry): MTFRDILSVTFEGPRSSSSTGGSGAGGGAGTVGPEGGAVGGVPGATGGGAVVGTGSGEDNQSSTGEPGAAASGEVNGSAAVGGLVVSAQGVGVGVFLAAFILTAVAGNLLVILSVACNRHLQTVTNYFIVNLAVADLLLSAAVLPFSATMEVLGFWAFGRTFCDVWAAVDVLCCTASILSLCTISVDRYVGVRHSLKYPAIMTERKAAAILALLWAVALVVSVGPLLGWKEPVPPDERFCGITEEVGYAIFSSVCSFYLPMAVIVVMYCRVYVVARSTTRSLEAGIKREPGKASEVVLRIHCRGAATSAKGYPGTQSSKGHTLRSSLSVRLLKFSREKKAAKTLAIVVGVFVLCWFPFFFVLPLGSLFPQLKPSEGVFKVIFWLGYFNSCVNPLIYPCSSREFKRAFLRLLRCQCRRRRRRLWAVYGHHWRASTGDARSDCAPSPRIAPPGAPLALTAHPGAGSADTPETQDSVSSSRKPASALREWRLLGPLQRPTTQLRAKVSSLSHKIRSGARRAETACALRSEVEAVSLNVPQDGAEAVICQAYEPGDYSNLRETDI
T1 sequence (P43140 whole entry): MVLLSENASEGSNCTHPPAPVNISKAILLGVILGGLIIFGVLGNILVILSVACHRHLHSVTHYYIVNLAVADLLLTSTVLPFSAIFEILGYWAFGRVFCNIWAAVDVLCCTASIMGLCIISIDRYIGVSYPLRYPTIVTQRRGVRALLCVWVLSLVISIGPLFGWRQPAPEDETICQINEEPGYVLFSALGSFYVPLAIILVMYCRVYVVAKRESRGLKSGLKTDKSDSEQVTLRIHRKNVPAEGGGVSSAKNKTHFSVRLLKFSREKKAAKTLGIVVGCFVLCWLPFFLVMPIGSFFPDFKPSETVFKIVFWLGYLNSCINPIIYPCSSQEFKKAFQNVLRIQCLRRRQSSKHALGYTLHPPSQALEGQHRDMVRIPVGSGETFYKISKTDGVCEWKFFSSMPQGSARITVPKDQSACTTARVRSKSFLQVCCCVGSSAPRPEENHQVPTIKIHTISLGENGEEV
Procedure, shortened: (§1)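 Crude P2 membranes from male Sprague–Dawley rat brain (250–280 g), 0.2–0.3 mg protein. Radioligand 1 nM: [3H]2BFI for I2, [3H]prazosin for α1, [3H]RX821002 for α2. Non-specific binding defined by 10 µM BU224 (I2), 10 µM phenylephrine (α1) or 10 µM rauwolscine (α2). 11 concentrations from 0.01 nM to 100 µM, triplicate, 45 min at RT. Filtration and scintillation counting; Ki by Cheng–Prusoff.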

[2] = molecular target: T2, Alpha-2A adrenergic receptor (Homo sapiens, UniProt P08913); assay: Agonist activity at human adrenoceptor alpha2A expressed in CHOK1 cells assessed as stimulation of agonist-induced [35S]GTPgammaS binding by scintillation counting; format: functional, cell-based, CHO-K1
T2 sequence (P08913 whole entry): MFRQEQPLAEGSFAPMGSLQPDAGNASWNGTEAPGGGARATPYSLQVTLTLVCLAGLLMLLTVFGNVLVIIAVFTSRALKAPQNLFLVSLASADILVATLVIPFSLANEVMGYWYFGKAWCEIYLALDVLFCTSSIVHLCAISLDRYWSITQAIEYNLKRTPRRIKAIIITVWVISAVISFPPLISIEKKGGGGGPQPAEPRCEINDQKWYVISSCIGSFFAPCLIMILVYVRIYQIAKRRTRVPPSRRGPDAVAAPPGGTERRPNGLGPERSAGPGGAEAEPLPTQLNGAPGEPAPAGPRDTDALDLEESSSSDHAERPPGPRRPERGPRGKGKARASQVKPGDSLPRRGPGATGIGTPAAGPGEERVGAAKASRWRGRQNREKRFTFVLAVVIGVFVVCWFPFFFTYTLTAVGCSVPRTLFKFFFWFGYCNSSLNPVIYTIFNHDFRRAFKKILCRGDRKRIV
Procedure, shortened: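 Membranes from CHO-K1 cells stably expressing human α2A-adrenoceptor; 5 µg protein incubated with serial dilutions of agonist and 0.1 nM [35S]GTPγS in Tris buffer pH 7.4 with 1 µM GDP, MgCl2, NaCl, 30 min at RT. Filtered and counted by scintillation.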

[3] = Displacement of [3H]BFI from imidazoline I2 receptor in Sprague-Dawley rat brain membranes after 45 mins by scintillation counting; format: cell membranes, Membrane; procedure, shortened: as §1

Row | SMILES | Ki [1] | EC50 [2] | Ki [3]
1 | Cl.c1ccc2c(c1)cnn2CC1=NCCN1 | 0.272 µM | 4.5 µM | 42.2 µM
2 | Cc1cccc2cnn(CC3=NCCN3)c12.Cl | 0.101 µM | 17.4 µM | 6.84 µM
3 | Cl.Clc1cccc2cnn(CC3=NCCN3)c12 | 0.0141 µM | 16.6 µM | 0.554 µM
